We go through 27 compounds from ChEMBL document CHEMBL1156283, “Discovery and optimization of 2-(4-substituted-pyrrolo[2,3-b]pyridin-3-yl)methylene-4-hydroxybenzofuran-3(2H)-ones as potent and selective ATP-competitive inhibitors of the mammalian target of rapamycin (mTOR)” (Bioorg Med Chem Lett, 2010).

One data set relates to LNCaP. The data set is described as follows: Cytotoxicity against human LNCAP cells. The format is functional, cell-based.
The species named for another data set is Homo sapiens. The data set can be described thus: Selectivity ratio of IC50 for PI3Kalpha to IC50 for mTOR. Put shortly: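 Selectivity is calculated as the IC50 against PI3K divided by the IC50 against mTOR.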
The target of data set [1] is Tyrosine-protein kinase HCK (Homo sapiens, UniProt P08631). The data set is described as follows: Inhibition of HCK.
For the next data set, the target named is Aurora kinase B (Homo sapiens, UniProt Q96GD4). The data set is described as follows: Inhibition of Aurora B.
Data set [2] has as its target Cyclin-dependent kinase 2 (Homo sapiens, UniProt P24941). The data set can be described thus: Inhibition of CDK2.
Data set [3] has as its target Ribosomal protein S6 kinase alpha-1 (Homo sapiens, UniProt Q15418). The data set can be described thus: Inhibition of RSK1.
Data set [4] addresses Tyrosine-protein kinase Lyn (Homo sapiens, UniProt P07948). The data set can be described thus: Inhibition of LYN A.
Data set [5] concerns the target Tyrosine-protein kinase ABL1 (Homo sapiens, UniProt P00519). The data set is described as follows: Inhibition of ABL1.
Data set [6] has as its target Cyclin-dependent kinase 1 (Homo sapiens, UniProt P06493). The data set is described as follows: Inhibition of CDK1.
Data set [7] addresses Glycogen synthase kinase-3 beta (Homo sapiens, UniProt P49841). The data set is described as follows: Inhibition of GSK3-beta.
Data set [8] addresses Glycogen synthase kinase-3 alpha (Homo sapiens, UniProt P49840). The data set can be described thus: Inhibition of GSK3alpha.
Data set [9] addresses Mitogen-activated protein kinase 1 (Homo sapiens, UniProt P28482).
Data set [10] concerns the target MAP kinase-activated protein kinase 2 (Homo sapiens, UniProt P49137).
Data set [11] addresses Fibroblast growth factor receptor 1 (Homo sapiens, UniProt P11362).
Data set [12] concerns the target Serine/threonine-protein kinase mTOR (Homo sapiens, UniProt P42345). The data set is described as follows: Inhibition of mTOR.
Data set [13] addresses Phosphatidylinositol 4,5-bisphosphate 3-kinase catalytic subunit alpha isoform (Homo sapiens, UniProt P42336). The data set is described as follows: Inhibition of PI3Kalpha.
Data set [14] is described as follows: Half life in mouse microsomes in phase 1/2 using NADPH and UDPGA as a cofacto. It counts as ADME, Microsome.
The nature of data set [15]: Half life in mouse microsomes in phase 1 using NADPH as a cofactor. The format is ADME, Microsome.

Phosphatidylinositol 4,5-bisphosphate 3-kinase catalytic subunit alpha isoform, sequence (P42336 whole entry, canonical isoform): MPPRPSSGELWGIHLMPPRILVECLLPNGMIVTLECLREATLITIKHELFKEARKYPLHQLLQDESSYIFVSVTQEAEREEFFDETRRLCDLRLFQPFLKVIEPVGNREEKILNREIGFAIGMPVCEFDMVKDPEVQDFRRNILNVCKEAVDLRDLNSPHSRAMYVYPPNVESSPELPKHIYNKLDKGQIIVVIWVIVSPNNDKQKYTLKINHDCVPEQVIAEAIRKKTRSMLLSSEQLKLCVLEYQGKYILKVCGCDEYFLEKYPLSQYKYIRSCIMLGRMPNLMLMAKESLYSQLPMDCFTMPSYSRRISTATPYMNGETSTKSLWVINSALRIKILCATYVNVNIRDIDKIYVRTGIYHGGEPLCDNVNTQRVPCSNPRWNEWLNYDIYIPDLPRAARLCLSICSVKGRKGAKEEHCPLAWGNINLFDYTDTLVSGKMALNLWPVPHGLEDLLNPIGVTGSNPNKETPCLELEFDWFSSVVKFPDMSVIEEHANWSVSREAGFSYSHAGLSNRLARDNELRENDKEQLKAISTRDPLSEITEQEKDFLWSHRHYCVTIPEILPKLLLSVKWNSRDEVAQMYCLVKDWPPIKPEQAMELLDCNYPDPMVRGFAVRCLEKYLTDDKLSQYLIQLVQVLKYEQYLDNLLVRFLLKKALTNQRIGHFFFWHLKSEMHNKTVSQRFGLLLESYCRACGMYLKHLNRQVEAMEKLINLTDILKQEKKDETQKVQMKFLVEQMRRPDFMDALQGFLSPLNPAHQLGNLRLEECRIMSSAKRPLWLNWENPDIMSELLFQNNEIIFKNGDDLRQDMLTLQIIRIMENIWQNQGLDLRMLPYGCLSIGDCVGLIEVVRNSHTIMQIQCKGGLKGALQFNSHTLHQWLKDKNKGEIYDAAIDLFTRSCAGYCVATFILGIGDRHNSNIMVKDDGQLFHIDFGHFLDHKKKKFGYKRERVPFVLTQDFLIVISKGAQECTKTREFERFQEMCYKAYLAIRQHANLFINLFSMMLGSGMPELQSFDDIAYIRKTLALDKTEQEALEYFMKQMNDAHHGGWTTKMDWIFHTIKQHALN
Tyrosine-protein kinase ABL1, sequence (P00519 whole entry): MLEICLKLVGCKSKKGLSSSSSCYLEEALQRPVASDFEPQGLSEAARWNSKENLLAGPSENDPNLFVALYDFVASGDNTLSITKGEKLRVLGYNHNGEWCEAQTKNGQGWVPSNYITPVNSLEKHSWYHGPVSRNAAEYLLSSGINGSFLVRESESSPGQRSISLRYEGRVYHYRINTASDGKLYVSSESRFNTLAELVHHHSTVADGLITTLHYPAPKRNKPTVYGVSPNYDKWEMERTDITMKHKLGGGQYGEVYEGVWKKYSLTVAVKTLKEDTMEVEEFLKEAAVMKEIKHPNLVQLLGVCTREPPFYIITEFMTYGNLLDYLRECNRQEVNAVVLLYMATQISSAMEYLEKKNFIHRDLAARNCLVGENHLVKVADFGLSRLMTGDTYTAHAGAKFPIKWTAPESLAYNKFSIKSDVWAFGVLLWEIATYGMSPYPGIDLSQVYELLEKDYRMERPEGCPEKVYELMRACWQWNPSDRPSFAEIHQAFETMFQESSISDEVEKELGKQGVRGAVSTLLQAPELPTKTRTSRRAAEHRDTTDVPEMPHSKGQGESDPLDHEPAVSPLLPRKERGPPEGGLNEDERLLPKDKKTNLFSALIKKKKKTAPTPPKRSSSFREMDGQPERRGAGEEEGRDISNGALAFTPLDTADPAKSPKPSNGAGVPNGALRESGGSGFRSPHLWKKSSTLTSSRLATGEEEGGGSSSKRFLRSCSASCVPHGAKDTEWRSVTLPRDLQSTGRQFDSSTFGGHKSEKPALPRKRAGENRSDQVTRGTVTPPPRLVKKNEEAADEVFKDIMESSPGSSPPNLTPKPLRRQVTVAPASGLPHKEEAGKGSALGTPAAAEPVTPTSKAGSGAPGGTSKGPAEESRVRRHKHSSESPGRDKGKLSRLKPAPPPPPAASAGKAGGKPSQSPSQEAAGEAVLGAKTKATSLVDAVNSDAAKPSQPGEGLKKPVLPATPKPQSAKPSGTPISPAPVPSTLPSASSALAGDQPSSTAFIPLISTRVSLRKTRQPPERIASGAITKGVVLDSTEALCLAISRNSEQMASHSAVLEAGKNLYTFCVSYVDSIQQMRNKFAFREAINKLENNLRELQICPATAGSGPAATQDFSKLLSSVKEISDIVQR
Tyrosine-protein kinase Lyn, sequence (P07948 whole entry): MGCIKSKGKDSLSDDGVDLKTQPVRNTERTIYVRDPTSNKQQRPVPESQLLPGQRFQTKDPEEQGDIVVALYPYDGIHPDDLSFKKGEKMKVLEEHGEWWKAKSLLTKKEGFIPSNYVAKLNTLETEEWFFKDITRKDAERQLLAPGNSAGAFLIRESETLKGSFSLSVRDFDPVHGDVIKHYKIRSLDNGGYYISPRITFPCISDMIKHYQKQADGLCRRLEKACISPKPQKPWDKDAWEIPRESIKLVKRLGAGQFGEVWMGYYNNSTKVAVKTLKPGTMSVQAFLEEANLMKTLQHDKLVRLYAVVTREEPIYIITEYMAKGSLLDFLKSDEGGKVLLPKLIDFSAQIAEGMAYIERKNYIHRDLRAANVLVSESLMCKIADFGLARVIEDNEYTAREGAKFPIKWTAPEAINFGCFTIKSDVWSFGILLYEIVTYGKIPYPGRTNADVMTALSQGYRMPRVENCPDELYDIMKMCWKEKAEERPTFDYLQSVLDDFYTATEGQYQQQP
Mitogen-activated protein kinase 1, sequence (P28482 whole entry): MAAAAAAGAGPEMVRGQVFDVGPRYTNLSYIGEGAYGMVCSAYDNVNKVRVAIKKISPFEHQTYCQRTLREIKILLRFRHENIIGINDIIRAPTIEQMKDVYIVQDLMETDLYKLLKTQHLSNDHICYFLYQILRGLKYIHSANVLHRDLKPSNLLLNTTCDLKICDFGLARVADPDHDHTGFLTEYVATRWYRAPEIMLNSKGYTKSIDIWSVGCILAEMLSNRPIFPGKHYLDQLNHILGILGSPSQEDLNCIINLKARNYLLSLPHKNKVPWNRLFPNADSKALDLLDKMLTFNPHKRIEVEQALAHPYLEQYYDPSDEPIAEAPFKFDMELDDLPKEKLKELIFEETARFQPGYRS
Ribosomal protein S6 kinase alpha-1, sequence (Q15418 whole entry): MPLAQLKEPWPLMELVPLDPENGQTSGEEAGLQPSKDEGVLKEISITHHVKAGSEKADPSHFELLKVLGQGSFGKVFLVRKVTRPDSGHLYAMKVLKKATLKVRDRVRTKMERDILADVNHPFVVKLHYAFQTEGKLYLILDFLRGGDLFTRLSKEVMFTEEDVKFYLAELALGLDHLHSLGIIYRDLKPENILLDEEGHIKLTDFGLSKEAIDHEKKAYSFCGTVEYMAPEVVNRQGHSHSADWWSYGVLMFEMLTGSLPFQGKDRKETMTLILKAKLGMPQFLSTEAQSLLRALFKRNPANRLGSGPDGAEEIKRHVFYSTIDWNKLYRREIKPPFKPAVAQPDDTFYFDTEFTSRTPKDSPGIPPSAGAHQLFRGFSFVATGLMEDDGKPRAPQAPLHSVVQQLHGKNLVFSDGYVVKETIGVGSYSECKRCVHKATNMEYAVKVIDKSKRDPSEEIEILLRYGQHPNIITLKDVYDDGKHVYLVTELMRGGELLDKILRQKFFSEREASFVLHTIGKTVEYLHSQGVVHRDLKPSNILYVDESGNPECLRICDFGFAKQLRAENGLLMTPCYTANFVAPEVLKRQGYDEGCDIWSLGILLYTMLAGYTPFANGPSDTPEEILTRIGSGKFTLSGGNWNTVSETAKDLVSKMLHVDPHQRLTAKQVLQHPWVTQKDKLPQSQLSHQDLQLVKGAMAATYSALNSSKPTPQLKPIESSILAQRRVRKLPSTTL
Aurora kinase B, sequence (Q96GD4 whole entry): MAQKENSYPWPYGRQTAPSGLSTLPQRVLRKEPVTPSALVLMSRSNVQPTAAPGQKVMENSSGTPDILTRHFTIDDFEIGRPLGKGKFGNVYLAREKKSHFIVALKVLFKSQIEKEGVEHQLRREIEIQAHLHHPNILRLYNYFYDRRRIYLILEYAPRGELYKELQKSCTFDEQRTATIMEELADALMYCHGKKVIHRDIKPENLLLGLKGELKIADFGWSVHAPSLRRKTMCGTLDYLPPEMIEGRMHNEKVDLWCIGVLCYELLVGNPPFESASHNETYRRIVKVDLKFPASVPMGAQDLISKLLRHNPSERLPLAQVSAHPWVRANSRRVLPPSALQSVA
Tyrosine-protein kinase HCK, sequence (P08631 whole entry): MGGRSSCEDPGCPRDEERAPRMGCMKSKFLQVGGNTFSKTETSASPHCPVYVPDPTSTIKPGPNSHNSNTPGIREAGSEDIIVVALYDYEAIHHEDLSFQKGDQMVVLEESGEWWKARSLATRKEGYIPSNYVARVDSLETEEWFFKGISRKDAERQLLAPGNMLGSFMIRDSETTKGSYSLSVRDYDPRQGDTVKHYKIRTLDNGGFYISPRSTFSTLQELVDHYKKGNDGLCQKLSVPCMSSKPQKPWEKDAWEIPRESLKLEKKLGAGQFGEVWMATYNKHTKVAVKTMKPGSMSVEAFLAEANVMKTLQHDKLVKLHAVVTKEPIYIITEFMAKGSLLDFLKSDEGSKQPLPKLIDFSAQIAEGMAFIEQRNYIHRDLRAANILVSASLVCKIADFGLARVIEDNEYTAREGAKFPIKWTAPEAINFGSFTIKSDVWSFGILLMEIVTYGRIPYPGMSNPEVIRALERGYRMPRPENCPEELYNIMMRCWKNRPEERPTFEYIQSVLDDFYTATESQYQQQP
Cyclin-dependent kinase 1, sequence (P06493 whole entry): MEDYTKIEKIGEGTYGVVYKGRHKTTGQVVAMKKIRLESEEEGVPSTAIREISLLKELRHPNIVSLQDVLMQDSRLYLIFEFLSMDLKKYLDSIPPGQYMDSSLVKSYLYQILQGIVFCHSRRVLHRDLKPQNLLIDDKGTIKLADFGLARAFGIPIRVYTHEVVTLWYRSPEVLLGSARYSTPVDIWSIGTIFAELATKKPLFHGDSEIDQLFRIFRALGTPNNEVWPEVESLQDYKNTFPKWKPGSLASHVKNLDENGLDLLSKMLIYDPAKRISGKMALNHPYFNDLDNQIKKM

As for `Cn1cc(/C=C2\Oc3cccc(O)c3C2=O)c2c(N3CCOCC3)ccnc21`, the half-maximal inhibitory concentration (IC50) (as a rule, the midpoint of a concentration-inhibition curve) in the data set on LNCaP worked out at 5 nM. Also, in the data set filed under Homo sapiens, the Ratio IC50 came to 24.
In the data set on LNCaP, `Cn1cc(/C=C2\Oc3cccc(O)c3C2=O)c2c(N3C4CCC3COC4)ccnc21` returned an IC50 of 2 nM. In addition, the Ratio IC50 in the data set filed under Homo sapiens is 9.
As to `Cn1cc(/C=C2\Oc3cccc(O)c3C2=O)c2c(-c3ccc(C(=O)NCCO)cc3)ccnc21`, the IC50 in [1] turned out to be 27100 nM; at Aurora kinase B it was 22200 nM; in [2] it was 35500 nM; in [3], 45900 nM; in data set [4], 27700 nM; in data set [5], 9700 nM. In addition, the IC50 is 39200 nM in data set [6]; 5900 nM in [7]; 10600 nM in data set [8]; 50 nM in [9]; 6.5 nM in data set [10]; 50 nM in [11].
Consider `Cn1cc(/C=C2\Oc3cccc(O)c3C2=O)c2c(N3CC4CCC(C3)O4)ccnc21`, for which the results for the 50% inhibitory concentration (IC50) (in the data set with LNCaP; in data set [12]) were 2 nM and 0.38 nM, respectively. In addition, the Ratio IC50 in the data set filed under Homo sapiens is 274.
For `CCn1cc(/C=C2\Oc3cccc(O)c3C2=O)c2c(-c3ccc(C(=O)N4CCN(CCO)CC4)cc3)ccnc21`, the IC50 in data set [13] came out at 455 nM; in the data set on LNCaP, 4 nM. For the same compound, the Ratio IC50 in the data set filed under Homo sapiens worked out at 98.
On to `Cn1cc(/C=C2\Oc3cc(O)cc(O)c3C2=O)c2c(-c3ccccc3)ccnc21`, for which the half-life (commonly the time in which the quantity being followed falls by half) in data set [14] was determined as 2 min; in data set [15] it was 20 min. The results for the IC50 (with LNCaP; in data set [12]) were 77 nM and 0.46 nM, respectively. In the data set filed under Homo sapiens, the Ratio IC50 is 137.
With `Cn1cc(/C=C2\Oc3cccc(O)c3C2=O)c2c(N3CCC(C(N)=O)CC3)ccnc21`, the half-inhibitory concentration (IC50) in the data set with LNCaP is 10 nM; in data set [12], 0.72 nM. Moreover, the Ratio IC50 in the data set listed under Homo sapiens was determined as 41.
As to `Cn1cc(/C=C2\Oc3cccc(O)c3C2=O)c2c(-c3ccccc3)ccnc21`, the Ratio IC50 in the data set listed under Homo sapiens was 25.8. For the same compound, the half-maximal inhibitory concentration (IC50) in data set [12] is 3.45 nM. Besides, in data set [15], the half-life amounted to 22 min.
With `CN1CCN(c2ccnc3c2c(/C=C2\Oc4cccc(O)c4C2=O)cn3C)CC1`, the IC50 with LNCaP was determined as 3 nM; in [12] it was 2.75 nM. For the same compound, the Ratio IC50 in the data set listed under Homo sapiens is 63.
Regarding `Cn1cc(/C=C2\Oc3cccc(O)c3C2=O)c2c(-c3ccc(C(=O)N4CCN(CCO)CC4)cc3)ccnc21`, the half-life in [14] and in data set [15] was over 30 min throughout. Also, the IC50 in the data set on LNCaP was determined as 1 nM; in [12] it was 0.39 nM. For the same compound, the Ratio IC50 in the data set listed under Homo sapiens was 256.
Take `Cn1cc(/C=C2\Oc3cccc(O)c3C2=O)c2c(-c3ccc(C(=O)N4CCOCC4)cc3)ccnc21`: the half-life in data set [14] is 10 min; in data set [15], over 30 min. This compound registered a concentration for half-maximal inhibition (IC50) in the data set on LNCaP of 1 nM. Further, the Ratio IC50 in the data set listed under Homo sapiens was 97.
For `CN(C)C(=O)c1ccc(-c2ccnc3c2c(/C=C2\Oc4cccc(O)c4C2=O)cn3C)cc1`, the half-maximal inhibitory concentration (IC50) in the data set on LNCaP was 4 nM; in data set [12] it was 0.55 nM. For the same compound, the Ratio IC50 in the data set listed under Homo sapiens is 65.
For `Cn1cc(/C=C2\Oc3cc(O)cc(O)c3C2=O)c2cccnc21`, the IC50 is 77 nM in data set [13], 6500 nM with LNCaP and 42 nM in data set [12]. The Ratio IC50 in the data set filed under Homo sapiens amounted to 1.7.
Turning to `CN1CCN(c2ccnc3c2c(/C=C2\Oc4cc(O)cc(O)c4C2=O)cn3C)CC1`, the concentration for half-maximal inhibition (IC50) in [13] is 43 nM; with LNCaP it was 110 nM. Also, in the data set listed under Homo sapiens, the Ratio IC50 was determined as 46.
Take `Cn1cc(/C=C2\Oc3cccc(O)c3C2=O)c2c(N3CCC(C(=O)N4CCN(CCO)CC4)CC3)ccnc21`: the half-inhibitory concentration (IC50) was 25 nM in data set [13], 1 nM with LNCaP and 1.85 nM in [12]. Also, the values for the half-life in data set [14] and in data set [15] were 14 min and over 30 min, respectively. Moreover, the Ratio IC50 in the data set filed under Homo sapiens was determined as 13.
Regarding `Cn1cc(/C=C2\Oc3cc(O)cc(O)c3C2=O)c2c(-c3ccccc3)cccc21`, the half-maximal inhibitory concentration (IC50) in data set [13] is 1480 nM; in the data set with LNCaP, 1400 nM.
As to `Cn1cc(/C=C2\Oc3cccc(O)c3C2=O)c2c(N3CCC(N)CC3)ccnc21`, half-maximal inhibition with LNCaP (IC50) was put at 240 nM. Further, in the data set listed under Homo sapiens, the Ratio IC50 stood at 6.
In the case of `Cn1cc(/C=C2\Oc3cccc(O)c3C2=O)c2c(-c3ccc(C(=O)N4CC5CCC(C4)O5)cc3)ccnc21`, the half-life in [14] was 2 min; in [15], 6 min. Also, the half-inhibitory concentration (IC50) in the data set on LNCaP was 8 nM; in [12] it was 0.56 nM. Also, the Ratio IC50 in the data set listed under Homo sapiens came to 103.
As for `CN(C)C(=O)C1CCN(c2ccnc3c2c(/C=C2\Oc4cccc(O)c4C2=O)cn3C)CC1`, the results for the IC50 (in data set [13]; in the data set on LNCaP; in data set [12]) were 30 nM, 1 nM and 0.67 nM, respectively. For the same compound, the half-life was 20 min in data set [14] and over 30 min in data set [15]. In addition, the Ratio IC50 in the data set listed under Homo sapiens is 46.
Take `Cn1cc(/C=C2\Oc3cccc(O)c3C2=O)c2c(N3CCC(C(=O)N4CCOCC4)CC3)ccnc21`: the half-life in data set [14] and in [15] was over 30 min each time. The compound further displayed a concentration for half-maximal inhibition (IC50) in the data set on LNCaP of under 1 nM. The Ratio IC50 in the data set filed under Homo sapiens worked out at 45.
On to `CN(C)C(=O)c1ccccc1-c1ccnc2c1c(/C=C1\Oc3cccc(O)c3C1=O)cn2C`, for which, in the data set on LNCaP, the half-inhibitory concentration (IC50) is over 60000 nM. Further, the Ratio IC50 in the data set filed under Homo sapiens was determined as 32.8.
Taken in the same sequence, the figures for `Cn1cc(/C=C2\Oc3cccc(O)c3C2=O)c2c(N3CCC(CN)CC3)ccnc21` were 75 nM and 9.
With `Cn1cc(/C=C2\Oc3cc(O)ccc3C2=O)c2c(-c3ccccc3)ccnc21`, in the data set on LNCaP, the IC50 was 1800 nM. Moreover, in the data set filed under Homo sapiens, the Ratio IC50 is 11.
In the case of `CN(C)C(=O)c1cccc(-c2ccnc3c2c(/C=C2\Oc4cccc(O)c4C2=O)cn3C)c1`, in the data set with LNCaP, the midpoint of inhibition, the IC50, lay at 600 nM. In addition, the Ratio IC50 in the data set filed under Homo sapiens stood at 20.5.
With `CN1CCN(C(=O)c2ccc(-c3ccnc4c3c(/C=C3\Oc5cccc(O)c5C3=O)cn4C)cc2)CC1`, the half-life in data set [14] came to 24 min; in data set [15], 28 min. This compound also showed an IC50 in the data set on LNCaP of 9 nM. Moreover, the Ratio IC50 in the data set listed under Homo sapiens came out at 70.
As for `Cn1cc(/C=C2\Oc3cccc(O)c3C2=O)c2c(N3CCC(C(=O)N4CC5CCC(C4)O5)CC3)ccnc21`, the IC50 in data set [13] came to 52 nM; in the data set with LNCaP, 1 nM. Besides, the half-life in data set [14] is 16 min; in [15], over 30 min. In the data set filed under Homo sapiens, the Ratio IC50 stood at 26.
Consider `CN1CCN(C(=O)C2CCN(c3ccnc4c3c(/C=C3\Oc5cccc(O)c5C3=O)cn4C)CC2)CC1`, for which the half-life in data set [14] and in data set [15] was over 30 min each time. In the data set with LNCaP, this compound yielded an IC50 of under 1 nM. For the same compound, the Ratio IC50 in the data set listed under Homo sapiens worked out at 12.
